From PubChem BioAssay
The source made the active and inactive calls.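 How the source made its calls, unless noted: active means Her2 level under about 52% in both replicate screens, with viability over 70% of control (limit read from the data); inconclusive means Her2 under the limit in one screen only, or viability under 70%; inactive means Her2 level above the set limit.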

Tests used:
[1] = target: Pantothenate synthetase (Mycobacterium tuberculosis (strain ATCC 25618 / H37Rv)) (UniProt P9WIL5); assay: Recombinant Mtb pantothenate synthetase (PanC) inhibitors, coupled enzyme, confirmatory (AID 375; call rule not given here;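 further: 0% = full reaction with vehicle and 100% = no enzyme background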); details: coupled enzyme assay; at 10 µM, stronger effect = higher value
[2] = reducers of endogenous Her2 protein level, primary screen, SKBR3 breast tumor cells, AlphaScreen, ATP viability (AID 461); details: 18-24 h, measured here: SKBR3 viability, ATP luminescence, at 10 µM;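 on Her2 level: lower value means less Her2 protein in the cells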;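 on viability: percent of carrier control wells set as 100% viability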
[3] = target: Receptor tyrosine-protein kinase erbB-2 (Homo sapiens) (UniProt P04626); assay: as above; details: 18-24 h, at 10 µM, stronger effect = lower value
[4] = SK-BR-3 cell growth inhibitors, pilot screen, 24 h, human (AID 572;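 active means viability at or below 10% of carrier control in both of two separate runs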;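 further: compound exposure lasted between 18 and 24 h rather than exactly 24 h; 100% = carrier-treated control wells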); details: SK-BR-3 viability, CellTiter-Glo luminescence, at 10 µM, stronger effect = lower value
[5] = HUVEC growth inhibition – cell-based, human, primary screen (AID 575;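 active means viability at or below 30% in both replicate assays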;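 further: 100% = median of untreated cell wells with 0.1% DMSO on each plate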); details: HUVEC proliferation, CellTiter-Glo luminescence, 72 h; at 10 µM; stronger effect = lower value
How it was run: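 Test system: HUVEC primary cells. Quantity: 1250 endothelial cells in each well. Dosing: single-point 10 µM, DMSO 0.1% final. Incubation: 72 h treatment at 37 °C. Measured by: CTG luminescence. Control set: DMSO cell controls and MePR drug controls. Plate: collagen-coated 384-well format.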

[6] = growth inhibitors of H69AR lung tumor, primary screen, human, duplicate replicates (AID 580;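 active means viability at or under a set limit in both replicates, limit being median viability minus 3 SD, cut at about 48% in these data, passing the limit was not always enough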;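 further: 100% = mean luminescence of untreated wells and 0% = no signal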); details: H69AR lung tumor cells viability, ATP luminescence, 72 h; at 10 µM; stronger effect = lower value
[7] = reversal of MRP1-mediated doxorubicin resistance, pilot screen, H69AR cells, doxorubicin co-treatment (AID 601;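 active means viability loss from added drug above about 55%, and viability with drug at most 40%, in both replicates, limit read from the data, passing the limit was not always enough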); details: CellTiter-Glo, 72 h, at 10 µM; for differential viability (reversal): stronger effect = higher value
[8] = 384-well plate pilot, post-Golgi transport modulator project, inhibition of yeast transport mutant growth (AID 636; in the data active means inhibition above about 31%); details: absorbance 615 nm, about 18 h, stronger effect = higher value
[9] = growth suppression of yeast trafficking mutant, preliminary HTS, modulators of trafficking downstream of Golgi apparatus project, 1536-format plate, OD 615 nm (AID 637; in the data active means inhibition above about 30%); details: yeast transport mutant growth, absorbance 615 nm, 18 h; stronger effect = higher value
[10] = H69AR cells + 2 uM doxorubicin, measured here: viability with 2 uM doxorubicin, stronger effect = lower value
[11] = H69AR cells, compound alone cytotoxicity

Chain of Receptor tyrosine-protein kinase erbB-2 (Homo sapiens) (P04626 whole entry, looked up): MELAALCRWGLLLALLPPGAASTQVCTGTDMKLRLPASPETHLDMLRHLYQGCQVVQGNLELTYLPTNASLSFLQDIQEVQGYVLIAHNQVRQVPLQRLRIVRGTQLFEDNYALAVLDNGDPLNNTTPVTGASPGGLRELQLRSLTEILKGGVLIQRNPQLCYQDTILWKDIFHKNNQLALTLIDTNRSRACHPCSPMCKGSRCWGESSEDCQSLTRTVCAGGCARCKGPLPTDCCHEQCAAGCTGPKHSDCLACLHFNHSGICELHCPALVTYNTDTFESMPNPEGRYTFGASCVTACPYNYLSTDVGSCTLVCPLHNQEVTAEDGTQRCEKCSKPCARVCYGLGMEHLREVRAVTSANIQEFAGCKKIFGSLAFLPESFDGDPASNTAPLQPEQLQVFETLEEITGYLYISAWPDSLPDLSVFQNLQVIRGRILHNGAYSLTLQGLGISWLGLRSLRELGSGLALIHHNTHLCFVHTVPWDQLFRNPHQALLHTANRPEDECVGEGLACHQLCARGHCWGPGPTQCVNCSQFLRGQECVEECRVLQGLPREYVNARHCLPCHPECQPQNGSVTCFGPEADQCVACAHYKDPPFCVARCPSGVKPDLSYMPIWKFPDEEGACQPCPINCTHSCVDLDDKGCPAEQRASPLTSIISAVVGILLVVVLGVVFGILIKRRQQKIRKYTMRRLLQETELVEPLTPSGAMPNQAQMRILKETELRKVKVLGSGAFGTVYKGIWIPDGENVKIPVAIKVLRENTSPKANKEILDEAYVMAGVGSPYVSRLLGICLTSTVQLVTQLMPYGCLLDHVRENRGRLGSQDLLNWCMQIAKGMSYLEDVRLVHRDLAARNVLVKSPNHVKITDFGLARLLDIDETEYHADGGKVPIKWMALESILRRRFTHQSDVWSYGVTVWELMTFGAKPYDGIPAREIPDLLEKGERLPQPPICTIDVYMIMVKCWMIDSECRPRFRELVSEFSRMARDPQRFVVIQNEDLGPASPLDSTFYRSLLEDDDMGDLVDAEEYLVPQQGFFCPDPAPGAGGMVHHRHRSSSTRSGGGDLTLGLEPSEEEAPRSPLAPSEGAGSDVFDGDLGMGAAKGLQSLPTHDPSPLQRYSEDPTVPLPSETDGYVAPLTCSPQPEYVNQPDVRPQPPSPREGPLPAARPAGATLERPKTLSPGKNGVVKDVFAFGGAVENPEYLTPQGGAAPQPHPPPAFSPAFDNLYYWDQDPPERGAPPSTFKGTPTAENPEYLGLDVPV
Chain of Pantothenate synthetase (Mycobacterium tuberculosis (strain ATCC 25618 / H37Rv)) (P9WIL5 whole entry, looked up): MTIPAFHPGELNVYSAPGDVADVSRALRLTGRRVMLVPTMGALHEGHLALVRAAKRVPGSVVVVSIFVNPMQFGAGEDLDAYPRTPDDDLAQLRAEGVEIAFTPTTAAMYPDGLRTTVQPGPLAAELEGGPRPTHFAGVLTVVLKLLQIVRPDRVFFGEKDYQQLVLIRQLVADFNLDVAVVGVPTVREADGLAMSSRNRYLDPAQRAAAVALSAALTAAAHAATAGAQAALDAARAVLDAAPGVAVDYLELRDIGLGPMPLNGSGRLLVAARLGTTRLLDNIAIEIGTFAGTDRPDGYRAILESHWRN

SMILES	inhibition [1]	viability [2] [%]	Her2 level [3]	viability [4]	viability [5]	viability [6]	differential viability (reversal) ([7]; H69AR cells + 2 uM doxorubicin)	viability [7, 10] [%]	viability [7, 11] [%]	inhibition [8]	inhibition [9]
CCN1c2nc3c(C)cccn3c(=O)c2CC2(C(=O)N(C)C(=O)N(C)C2=O)C1C (stereo not given)	0% (inactive)	101	94.5% (inactive)	101% (inactive)	88.9% (inactive)	91.4% (inactive)	4.38% (inactive)	87	91.4	-4.59% (inactive)	-2.13% (inactive)
Cn1c(=O)cc(SCC(=O)N2CCC3(CC2)OCCO3)c2ccc(Cl)cc21	9% (inactive)	116	94.5% (inactive)	116% (inactive)	87.6% (inactive)	79.1% (inactive)	8.79% (inactive)	70.3	79.1	-3.03% (inactive)	1.77% (inactive)
COc1ccccc1-n1c(O)c(C=NCc2ccc3c(c2)OCO3)c(=O)[nH]c1=O	7% (inactive)	93.5	91.5% (inactive)	93.5% (inactive)	81.3% (inactive)	91.8% (inactive)	3.46% (inactive)	88.3	91.8	-2.43% (inactive)	-0.48% (inactive)
CCCCn1c(O)c(C=NC2CCCCC2N)c(=O)[nH]c1=O (stereo not given)	0% (inactive)	128	96.5% (inactive)	128% (inactive)	92.6% (inactive)	79.3% (inactive)	4.94% (inactive)	74.4	79.3	-2.6% (inactive)	1.43% (inactive)
Nc1ccnn1C1CCNCC1	2% (inactive)	88.5	105% (inactive)	88.5% (inactive)	97% (inactive)	107% (inactive)	5.6% (inactive)	102	107	-4.25% (inactive)	-2.06% (inactive)
